Columns and labels:
[1] = target: Fibroblast growth factor receptor 4 (Homo sapiens) (UniProt P22455); experiment: Inhibition of FGFR4 (unknown origin) using [gamma-33P]ATP assessed as residual activity at 3 uM
Procedure, shortened: (§1)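 Reaction Biology HotSpot radiometric profiling panel of 288 kinases (261 wild-type, 27 mutant). Kinase activity was read out by incorporation of [γ-33P]ATP.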

[2] = system: Serine/threonine-protein kinase Chk2 (Homo sapiens), O96017 [I157T]; experiment: Inhibition of CHK2 I157T mutant (unknown origin) using [gamma-33P]ATP assessed as residual activity at 3 uM
Chain of Serine/threonine-protein kinase Chk2 (Homo sapiens), O96017 [I157T] (O96017 whole entry I157T): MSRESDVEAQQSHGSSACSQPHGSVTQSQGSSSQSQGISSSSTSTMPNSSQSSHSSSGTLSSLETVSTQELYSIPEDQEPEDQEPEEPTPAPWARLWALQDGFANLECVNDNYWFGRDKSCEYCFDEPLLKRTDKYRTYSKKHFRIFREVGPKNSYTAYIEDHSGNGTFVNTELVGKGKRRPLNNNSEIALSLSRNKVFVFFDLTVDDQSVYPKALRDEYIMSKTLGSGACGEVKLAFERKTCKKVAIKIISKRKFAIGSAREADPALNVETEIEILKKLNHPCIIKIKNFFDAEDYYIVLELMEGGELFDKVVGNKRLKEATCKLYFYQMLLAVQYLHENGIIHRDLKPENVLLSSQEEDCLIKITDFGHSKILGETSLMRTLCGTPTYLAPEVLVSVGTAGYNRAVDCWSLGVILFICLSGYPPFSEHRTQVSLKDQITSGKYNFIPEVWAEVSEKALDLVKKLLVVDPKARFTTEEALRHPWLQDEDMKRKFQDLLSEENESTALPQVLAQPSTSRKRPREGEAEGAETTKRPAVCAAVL

[3] = target: MAP kinase-interacting serine/threonine-protein kinase 2 (Homo sapiens) (UniProt Q9HBH9); experiment: Inhibition of MNK2 (unknown origin) using [gamma-33P]ATP assessed as residual activity at 3 uM
Chain of MAP kinase-interacting serine/threonine-protein kinase 2 (Homo sapiens) (Q9HBH9 whole entry, looked up, canonical isoform): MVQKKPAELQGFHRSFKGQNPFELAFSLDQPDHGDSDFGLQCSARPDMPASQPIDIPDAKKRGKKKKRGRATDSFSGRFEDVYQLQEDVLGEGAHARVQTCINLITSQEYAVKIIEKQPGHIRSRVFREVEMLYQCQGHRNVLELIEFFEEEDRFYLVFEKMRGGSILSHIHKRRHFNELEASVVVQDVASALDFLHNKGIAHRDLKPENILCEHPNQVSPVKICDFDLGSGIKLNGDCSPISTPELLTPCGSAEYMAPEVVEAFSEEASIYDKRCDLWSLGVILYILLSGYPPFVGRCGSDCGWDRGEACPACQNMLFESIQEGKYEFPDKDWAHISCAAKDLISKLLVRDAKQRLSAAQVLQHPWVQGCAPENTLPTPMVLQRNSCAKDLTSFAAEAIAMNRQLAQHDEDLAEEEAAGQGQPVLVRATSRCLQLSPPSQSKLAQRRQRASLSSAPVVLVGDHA

[4] = target: Casein kinase I isoform epsilon (Homo sapiens) (UniProt P49674); experiment: Inhibition of CK1epsilon (unknown origin) using [gamma-33P]ATP assessed as residual activity at 3 uM; procedure, shortened: as §1
[5] = target: Protein kinase C beta type (Homo sapiens) (UniProt P05771); experiment: Inhibition of PKCb2 (unknown origin) using [gamma-33P]ATP assessed as residual activity at 3 uM
[6] = system: Epidermal growth factor receptor (Homo sapiens), P00533 [L861R,T790M]; experiment: Inhibition of EGFR […] double mutant (unknown origin) using [gamma-33P]ATP assessed as residual activity at 3 uM; format: protein assay; procedure, shortened: as §1
[7] = target: Dual specificity mitogen-activated protein kinase kinase 2 (Homo sapiens) (UniProt P36507); experiment: Inhibition of MEK2 (unknown origin) using [gamma-33P]ATP assessed as residual activity at 3 uM
Chain of Dual specificity mitogen-activated protein kinase kinase 2 (Homo sapiens) (P36507 whole entry): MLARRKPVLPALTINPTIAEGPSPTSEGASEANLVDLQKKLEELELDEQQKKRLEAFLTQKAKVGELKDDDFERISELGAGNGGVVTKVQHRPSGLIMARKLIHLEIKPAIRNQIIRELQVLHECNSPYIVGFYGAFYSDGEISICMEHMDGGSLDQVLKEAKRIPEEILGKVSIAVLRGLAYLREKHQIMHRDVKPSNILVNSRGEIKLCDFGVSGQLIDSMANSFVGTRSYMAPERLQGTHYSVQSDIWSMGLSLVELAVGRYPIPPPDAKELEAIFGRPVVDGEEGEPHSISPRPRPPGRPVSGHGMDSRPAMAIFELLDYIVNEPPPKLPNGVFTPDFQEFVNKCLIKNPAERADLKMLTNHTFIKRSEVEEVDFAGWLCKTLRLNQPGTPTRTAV
Procedure, shortened: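 Contract radiometric panel screen of 288 kinases (261 wild-type, 27 mutant). Inhibition was read by [gamma-33P]ATP radioactivity incorporation.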

[8] = target: Interleukin-1 receptor-associated kinase 1 (Homo sapiens) (UniProt P51617); experiment: Inhibition of IRAK1 (unknown origin) using [gamma-33P]ATP assessed as residual activity at 3 uM
Procedure, shortened: (§2)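 Radiometric kinase profiling service covering 288 kinases (261 wild-type, 27 mutant). Inhibition was read as incorporation from [γ-³³P]ATP.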

[9] = target: Cyclin-dependent kinase 2/cyclin A (Homo sapiens) (UniProt P24941+P20248+P78396); experiment: Inhibition of CDK2/cyclinA (unknown origin) using [gamma-33P]ATP assessed as residual activity at 3 uM; format: protein-complex assay
Procedure, shortened: (§3)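 Radiometric profiling across 288 kinases (261 wild-type, 27 mutant), run as an outsourced service. Inhibition read out as [gamma-33P]ATP incorporation into substrate.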

[10] = target: Serine/threonine-protein kinase PAK 3 (Homo sapiens) (UniProt O75914); experiment: Inhibition of PAK3 (unknown origin) using [gamma-33P]ATP assessed as residual activity at 3 uM
[11] = target: Serine/threonine-protein kinase PAK 2 (Homo sapiens) (UniProt Q13177); experiment: Inhibition of PAK2 (unknown origin) using [gamma-33P]ATP assessed as residual activity at 3 uM
[12] = target: Serine/threonine-protein kinase WNK3 (Homo sapiens) (UniProt Q9BYP7); experiment: Inhibition of WNK3 (unknown origin) using [gamma-33P]ATP assessed as residual activity at 3 uM
[13] = target: Ephrin type-B receptor 2 (Homo sapiens) (UniProt P29323); experiment: Inhibition of EPHB2 (unknown origin) using [gamma-33P]ATP assessed as residual activity at 3 uM; procedure, shortened: as §1
[14] = target: Dual specificity protein kinase CLK2 (Homo sapiens) (UniProt P49760); experiment: Inhibition of CLK2 (unknown origin) using [gamma-33P]ATP assessed as residual activity at 3 uM; procedure, shortened: as §1
[15] = target: LIM domain kinase 1 (Homo sapiens) (UniProt P53667); experiment: Inhibition of LIMK1 (unknown origin) using [gamma-33P]ATP assessed as residual activity at 3 uM; procedure, shortened: as §2
Chain of LIM domain kinase 1 (Homo sapiens) (P53667 whole entry, looked up, the tested form may be a part): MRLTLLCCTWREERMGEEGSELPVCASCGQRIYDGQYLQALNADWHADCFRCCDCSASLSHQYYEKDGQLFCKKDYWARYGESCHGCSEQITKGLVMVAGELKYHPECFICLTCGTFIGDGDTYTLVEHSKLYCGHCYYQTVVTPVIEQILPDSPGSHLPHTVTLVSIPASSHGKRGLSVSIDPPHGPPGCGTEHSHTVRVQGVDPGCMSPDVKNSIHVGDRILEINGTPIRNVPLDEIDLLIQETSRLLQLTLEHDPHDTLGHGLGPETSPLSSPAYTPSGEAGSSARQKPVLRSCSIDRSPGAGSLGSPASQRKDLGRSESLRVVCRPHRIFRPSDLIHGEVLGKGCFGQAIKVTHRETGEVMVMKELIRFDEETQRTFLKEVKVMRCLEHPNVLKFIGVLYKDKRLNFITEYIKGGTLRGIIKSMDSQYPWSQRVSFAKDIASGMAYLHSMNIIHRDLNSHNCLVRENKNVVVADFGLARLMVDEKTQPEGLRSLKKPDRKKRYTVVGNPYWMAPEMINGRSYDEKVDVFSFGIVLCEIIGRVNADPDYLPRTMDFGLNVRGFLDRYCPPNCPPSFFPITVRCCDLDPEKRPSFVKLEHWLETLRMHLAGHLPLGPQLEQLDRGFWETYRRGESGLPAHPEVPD

[16] = target: Serine/threonine-protein kinase Nek6 (Homo sapiens) (UniProt Q9HC98); experiment: Inhibition of NEK6 (unknown origin) using [gamma-33P]ATP assessed as residual activity at 3 uM
[17] = target: Tyrosine-protein kinase FRK (Homo sapiens) (UniProt P42685); experiment: Inhibition of FRK (unknown origin) using [gamma-33P]ATP assessed as residual activity at 3 uM; procedure, shortened: as §2
[18] = target: Fibroblast growth factor receptor 2 (Homo sapiens) (UniProt P21802); experiment: Inhibition of FGFR2 (unknown origin) using [gamma-33P]ATP assessed as residual activity at 3 uM; procedure, shortened: as §1
Chain of Fibroblast growth factor receptor 2 (Homo sapiens) (P21802 whole entry, looked up): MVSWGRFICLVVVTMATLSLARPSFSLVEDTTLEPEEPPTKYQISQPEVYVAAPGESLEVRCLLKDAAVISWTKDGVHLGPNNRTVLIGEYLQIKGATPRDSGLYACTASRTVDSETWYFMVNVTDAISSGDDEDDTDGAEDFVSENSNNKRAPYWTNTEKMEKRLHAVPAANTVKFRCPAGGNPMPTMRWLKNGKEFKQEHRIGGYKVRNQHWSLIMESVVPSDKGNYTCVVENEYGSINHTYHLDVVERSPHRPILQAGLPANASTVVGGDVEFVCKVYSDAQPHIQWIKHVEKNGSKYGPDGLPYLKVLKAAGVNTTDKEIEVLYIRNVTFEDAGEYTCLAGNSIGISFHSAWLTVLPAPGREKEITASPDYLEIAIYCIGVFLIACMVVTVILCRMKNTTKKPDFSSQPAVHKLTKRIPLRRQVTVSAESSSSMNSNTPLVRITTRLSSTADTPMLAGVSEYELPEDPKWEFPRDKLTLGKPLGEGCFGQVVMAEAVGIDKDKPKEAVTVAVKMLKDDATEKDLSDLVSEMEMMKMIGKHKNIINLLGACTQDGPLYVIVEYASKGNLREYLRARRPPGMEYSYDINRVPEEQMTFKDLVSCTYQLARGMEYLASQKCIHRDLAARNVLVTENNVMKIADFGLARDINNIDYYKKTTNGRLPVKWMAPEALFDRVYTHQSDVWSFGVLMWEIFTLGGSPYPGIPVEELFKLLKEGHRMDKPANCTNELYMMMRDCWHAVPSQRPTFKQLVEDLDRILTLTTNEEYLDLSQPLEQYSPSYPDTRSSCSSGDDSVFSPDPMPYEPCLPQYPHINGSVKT

[19] = target: Protein kinase C delta type (Homo sapiens) (UniProt Q05655); experiment: Inhibition of PKCd (unknown origin) using [gamma-33P]ATP assessed as residual activity at 3 uM
[20] = target: Mitogen-activated protein kinase 11 (Homo sapiens) (UniProt Q15759); experiment: Inhibition of P38b (unknown origin) using [gamma-33P]ATP assessed as residual activity at 3 uM
[21] = target: Ribosomal protein S6 kinase alpha-1 (Homo sapiens) (UniProt Q15418); experiment: Inhibition of RSK1 (unknown origin) using [gamma-33P]ATP assessed as residual activity at 3 uM
[22] = target: Death-associated protein kinase 3 (Homo sapiens) (UniProt O43293); experiment: Inhibition of ZIPK (unknown origin) using [gamma-33P]ATP assessed as residual activity at 3 uM
[23] = target: Casein kinase I isoform delta (Homo sapiens) (UniProt P48730); experiment: Inhibition of CK1d (unknown origin) using [gamma-33P]ATP assessed as residual activity at 3 uM; procedure, shortened: as §3
Chain of Casein kinase I isoform delta (Homo sapiens) (P48730 whole entry, looked up, canonical isoform): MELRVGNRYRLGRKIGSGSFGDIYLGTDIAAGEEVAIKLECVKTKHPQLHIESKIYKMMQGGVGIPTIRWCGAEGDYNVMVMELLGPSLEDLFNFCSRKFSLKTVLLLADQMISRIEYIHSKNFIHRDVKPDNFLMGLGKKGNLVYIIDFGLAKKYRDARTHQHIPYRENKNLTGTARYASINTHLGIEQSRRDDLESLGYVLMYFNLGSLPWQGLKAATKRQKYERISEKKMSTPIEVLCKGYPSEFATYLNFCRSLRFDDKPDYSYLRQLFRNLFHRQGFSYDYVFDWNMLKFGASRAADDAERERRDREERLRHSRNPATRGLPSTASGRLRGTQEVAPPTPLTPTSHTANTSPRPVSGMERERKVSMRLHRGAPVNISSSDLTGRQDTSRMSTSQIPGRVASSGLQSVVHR

[24] = target: Dual specificity protein kinase CLK1 (Homo sapiens) (UniProt P49759); experiment: Inhibition of CLK1 CD (unknown origin) using [gamma-33P]ATP assessed as residual activity at 3 uM; procedure, shortened: as §1
Chain of Dual specificity protein kinase CLK1 (Homo sapiens) (P49759 whole entry, looked up, the tested form may be a part): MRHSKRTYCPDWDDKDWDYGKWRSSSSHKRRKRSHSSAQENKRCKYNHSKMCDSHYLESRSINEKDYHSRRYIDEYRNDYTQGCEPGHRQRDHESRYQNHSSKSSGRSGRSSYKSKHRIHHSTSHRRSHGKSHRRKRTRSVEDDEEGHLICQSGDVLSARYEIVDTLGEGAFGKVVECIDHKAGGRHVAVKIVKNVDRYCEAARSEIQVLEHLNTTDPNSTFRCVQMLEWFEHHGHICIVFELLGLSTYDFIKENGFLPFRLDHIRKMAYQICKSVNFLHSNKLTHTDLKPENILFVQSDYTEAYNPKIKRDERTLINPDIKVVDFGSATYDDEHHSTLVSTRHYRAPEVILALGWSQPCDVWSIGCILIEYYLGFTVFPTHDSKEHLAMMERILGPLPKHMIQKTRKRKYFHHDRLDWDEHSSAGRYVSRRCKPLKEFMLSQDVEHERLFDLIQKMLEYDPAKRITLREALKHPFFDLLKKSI

[25] = target: Discoidin domain-containing receptor 2 (Homo sapiens) (UniProt Q16832); experiment: Inhibition of DDR2 (unknown origin) using [gamma-33P]ATP assessed as residual activity at 3 uM; procedure, shortened: as §1
[26] = target: CDK6/cyclin D3 (Homo sapiens) (UniProt P30281+Q00534); experiment: Inhibition of CDK6/cyclin D3 (unknown origin) using [gamma-33P]ATP assessed as residual activity at 3 uM; format: protein-complex assay; procedure, shortened: as §3
[27] = target: Wee1-like protein kinase (Homo sapiens) (UniProt P30291); experiment: Inhibition of WEE1 (unknown origin) using [gamma-33P]ATP assessed as residual activity at 3 uM
Chain of Wee1-like protein kinase (Homo sapiens) (P30291 whole entry, looked up): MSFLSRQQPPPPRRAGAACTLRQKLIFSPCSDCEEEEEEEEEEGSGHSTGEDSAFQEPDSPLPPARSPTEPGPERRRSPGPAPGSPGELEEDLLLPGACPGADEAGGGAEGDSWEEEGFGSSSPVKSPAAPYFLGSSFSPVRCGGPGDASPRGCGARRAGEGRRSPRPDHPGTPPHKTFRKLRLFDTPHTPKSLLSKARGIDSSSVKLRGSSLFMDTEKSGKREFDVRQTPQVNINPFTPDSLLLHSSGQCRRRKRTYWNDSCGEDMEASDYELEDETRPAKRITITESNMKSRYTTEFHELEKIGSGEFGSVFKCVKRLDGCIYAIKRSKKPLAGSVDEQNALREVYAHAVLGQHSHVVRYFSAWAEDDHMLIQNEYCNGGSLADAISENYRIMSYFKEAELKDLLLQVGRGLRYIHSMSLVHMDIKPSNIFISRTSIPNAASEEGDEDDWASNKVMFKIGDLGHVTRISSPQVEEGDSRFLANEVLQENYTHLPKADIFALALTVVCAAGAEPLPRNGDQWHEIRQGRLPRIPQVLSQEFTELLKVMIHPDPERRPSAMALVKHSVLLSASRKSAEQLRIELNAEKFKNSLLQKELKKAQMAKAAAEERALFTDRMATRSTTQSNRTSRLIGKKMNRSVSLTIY

[28] = system: Proto-oncogene tyrosine-protein kinase Src (Homo sapiens), P12931 [T341M]; experiment: Inhibition of c-Src T341M mutant (unknown origin) using [gamma-33P]ATP assessed as residual activity at 3 uM
[29] = target: Inhibitor of nuclear factor kappa-B kinase subunit beta (Homo sapiens) (UniProt O14920); experiment: Inhibition of IKKb (unknown origin) using [gamma-33P]ATP assessed as residual activity at 3 uM; procedure, shortened: as §2
[30] = target: Tyrosine-protein kinase Fer (Homo sapiens) (UniProt P16591); experiment: Inhibition of FER (unknown origin) using [gamma-33P]ATP assessed as residual activity at 3 uM; procedure, shortened: as §1
[31] = target: G protein-coupled receptor kinase 4 (Homo sapiens) (UniProt P32298); experiment: Inhibition of GRK4 (unknown origin) using [gamma-33P]ATP assessed as residual activity at 3 uM; procedure, shortened: as §2
Chain of G protein-coupled receptor kinase 4 (Homo sapiens) (P32298 whole entry, looked up): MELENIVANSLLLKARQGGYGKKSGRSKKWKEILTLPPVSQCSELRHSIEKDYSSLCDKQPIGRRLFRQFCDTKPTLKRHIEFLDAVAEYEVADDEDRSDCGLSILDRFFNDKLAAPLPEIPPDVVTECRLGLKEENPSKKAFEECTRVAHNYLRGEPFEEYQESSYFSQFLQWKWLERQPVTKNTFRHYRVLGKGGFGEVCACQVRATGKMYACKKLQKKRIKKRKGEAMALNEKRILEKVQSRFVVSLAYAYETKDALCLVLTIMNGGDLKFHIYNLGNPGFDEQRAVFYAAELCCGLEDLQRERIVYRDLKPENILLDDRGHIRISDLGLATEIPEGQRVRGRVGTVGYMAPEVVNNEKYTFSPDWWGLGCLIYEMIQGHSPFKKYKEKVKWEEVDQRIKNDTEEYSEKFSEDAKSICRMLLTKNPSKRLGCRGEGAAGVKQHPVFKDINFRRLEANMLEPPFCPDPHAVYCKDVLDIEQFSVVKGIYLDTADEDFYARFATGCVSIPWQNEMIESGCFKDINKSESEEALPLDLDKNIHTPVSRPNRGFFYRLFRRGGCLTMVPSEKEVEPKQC

CCc1ccc(-c2ccc3c(c2)-c2[nH]ncc2S(=O)(=O)N3C)cc1
Activity [1]: 87%
Activity [2]: 61%
Activity [3]: 89%
Activity [4]: 96%
Activity [5]: 86%
Activity [6]: 102%
Activity [7]: 89%
Activity [8]: 102%
Activity [9]: 96%
Activity [10]: 95%
Activity [11]: 94%
Activity [12]: 106%
Activity [13]: 95%
Activity [14]: 68%
Activity [15]: 86%
Activity [16]: 94%
Activity [17]: 80%
Activity [18]: 87%
Activity [19]: 91%
Activity [20]: 103%
Activity [21]: 96%
Activity [22]: 97%
Activity [23]: 94%
Activity [24]: 85%
Activity [25]: 96%
Activity [26]: 102%
Activity [27]: 91%
Activity [28]: 77%
Activity [29]: 102%
Activity [30]: 96%
Activity [31]: 94%

Source: ChEMBL document CHEMBL2346629, “Discovery and characterization of novel allosteric FAK inhibitors” (Eur J Med Chem, 2013)
